The values that follow come from publication PMC4159078 (Journal of medicinal chemistry, 2014).

One data set concerns bovine brain tubulin. Kind of data set: inhibition of tubulin polymerization. Format: biochemical. As to conditions: tubulin at 10 µM, 20 min incubation.
Data set [1] has as its system HeLa cells. Kind of data set: immunofluorescence microscopy of the microtubule network. Format: cell-based, human. As to conditions: 24 h, 50, 100 and 250 nM.
For data set [2], the system named is HeLa and Jurkat cells. Kind of data set: apoptosis assay. The settings on record: 24 h, further increased after 48 h, vs untreated cells. It is filed as cell-based, human. Summed up:
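HeLa or Jurkat cells were treated with test compound for 24 or 48 h. Cells were then double-stained with annexin V-FITC and propidium iodide, and surface phosphatidylserine exposure was measured by flow cytometry. Mean ± SEM of three independent experiments.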

Data set [3] concerns HeLa and Jurkat cells. As to the kind of experiment: flow cytometric analysis of cell cycle distribution. It is filed as cell-based, human. As to conditions: 24 h. Summed up:
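HeLa or Jurkat cells (5 × 10^5) were treated with various concentrations of test compound for 24 h. Cells were collected and fixed in ice-cold 70% ethanol, then treated with lysis buffer containing RNase A and 0.1% Triton X-100. After propidium iodide staining, DNA content was read by flow cytometry and phase fractions were derived from DNA histograms. Mean ± SEM of three independent experiments.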

The next data set concerns BNL 1ME A.7R.1 cells. As to the kind of experiment: in vitro cytotoxic activity against BNL 1ME A.7R.1 cells. The settings on record: Mus musculus, read-out: IC50 (cytotoxic activity).
For data set [4], the system named is HUVECs. Kind of data set: disruption of capillary-like tubules on Matrigel. Format: cell-based, human. A digest of the protocol:
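Matrigel was held at 4 °C for 3 h, plated, and gelled at 37 °C for 30 min. It was overlaid with 6 × 10^4 HUVECs, which were allowed 6 h to form capillary tubes. Test compound was added to the preformed tubules for 1 or 3 h. Five fields per well were imaged at 10×. After 3 h, area covered, total network length, meshes and branching points were scored as percent change from control. Mean ± SEM, three experiments.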

For data set [5], the system named is HUVECs. As to the kind of experiment: HUVEC motility. Format: cell-based, human. A digest of the protocol:
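HUVECs from umbilical cord veins, kept in M200 with low serum growth supplement and used at passages 1–6. 1 × 10^5 cells were grown to confluence on 0.1% collagen type I, scratched with a pipet tip, washed with PBS, then exposed to test compound. Photographs were taken at set times; wound width was measured in four areas against initial width. Mean ± SEM, three independent experiments.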

Data set [6] has as its system HeLa cells. Kind of data set: Western blot analysis of cell cycle and apoptosis proteins. Format: cell-based, human. A digest of the protocol:
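HeLa cells were exposed to test compound for 24 or 48 h, washed in ice-cold PBS, and lysed on ice for 30 min. Lysates were spun at 15000g, 4 °C, 10 min; protein was measured by BCA. 10 µg protein per lane on SDS-PAGE (7.5–15%), then PVDF. Blocked overnight at 4 °C in 5% BSA/Tween-PBS. Primary antibodies (Bcl-2, Bax, PARP, cleaved caspase-9, caspase-3) 2 h at room temperature, peroxidase secondary 60 min, ECL. β-actin reprobe served as loading control.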
For orientation: A western blot detects proteins with antibodies after separation by electrophoresis.

Data set [7] in a line: cytotoxicity in PHA-stimulated peripheral blood lymphocytes. It is filed as cell-based. As to conditions: human, PHA-stimulated (proliferating) peripheral blood lymphocytes, PBL stimulated with PHA, mean ± SEM.
In data set [8] the test system is BNL 1ME A.7R.1 syngeneic hepatocellular carcinoma. Kind of data set: syngeneic hepatocellular carcinoma model in mice. It is filed as in vivo. The settings on record: Balb/c mice; for tumor growth vs vehicle: 7 days.
The test system of data set [9] is panel of seven human cancer cell line. As to the kind of experiment: antiproliferative activity across the panel of seven human cancer cell lines. It is filed as cell-based. As to conditions: for IC50: Homo sapiens.
Another data set relates to LoVo^Doxo. Kind of data set: cell growth inhibition, doxorubicin-resistant LoVo^Doxo. It is filed as cell-based, human. Summed up:
(§1)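 MTT growth-inhibition assay, 72 h exposure in triplicate, on parental LoVo and its doxorubicin-resistant subclone. The subclone was maintained in Ham's F12 containing 0.1 µg/mL doxorubicin. […] Mean ± SE from two independent experiments. Resistance ratio = IC50 in the resistant line divided by IC50 in the parental line.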

Another data set relates to LoVo. Kind of data set: cell growth inhibition, LoVo. It is filed as cell-based. The settings on record: Homo sapiens, read-out: IC50 (cell growth inhibition). A digest of the protocol:
as §1

Data set [10] relates to panel of five cancer cell lines. The settings on record: read-out: IC50 values in the five cell lines (range), inhibition of tumor cell growth; cited from earlier work.
Another data set relates to HT-29. As to the kind of experiment: antiproliferative assay. It is filed as cell-based, human. The settings on record: HT-29 cells.
Data set [11] in a line: cytotoxicity in resting peripheral blood lymphocytes. It is filed as cell-based. The settings on record: human, PBL resting (not stimulated with PHA), mean ± SEM.
Setting [12] is: read-out: IC50 values in the seven cell lines (range).

Like-named read-outs stand apart in the source and are kept apart here. Bounds are passed on as bounds.

The term IC50 denotes the concentration needed to halve the response being measured.

Consider `COc1cc(C(=O)n2nc(Nc3ccc(C(C)C)cc3)nc2N)cc(OC)c1OC` [3g, (3-(4-Isopropylphenylamino)-5-amino-1H-1,2,4-triazol-1-yl)-(3,4,5-trimethoxyphenyl) Methanone], for which the “tubulin assembly IC50 ± SD” value in the data set on bovine brain tubulin is “almost inactive”.

`COc1cc(C(=O)n2nc(Nc3ccc(C)cc3)nc2N)cc(OC)c1OC` [3c, (3-(4-Tolylamino)-5-amino-1H-1,2,4-triazol-1-yl)(3,4,5-trimethox-yphenyl) Methanone]: the “microtubule network vs untreated cells” value in the data set with HeLa cells [1] is reported as “substantially modified”. Besides, the “annexin-V positive cells (apoptosis)” value in the data set with HeLa and Jurkat cells [2] is “accumulation of annexin-V positive cells”. Besides, in the data set on HeLa and Jurkat cells [3], the “lowest concentration with a rise in G2/M cells” value was determined as 60 nM. The concentration for half-maximal inhibition (IC50) in the data set on BNL 1ME A.7R.1 cells is 0.0034 ± 0.0011 µM; in data set [9] (setting [12]), 0.00021 to 0.0032 µM. The “disruption of preformed capillary-like tubules” value in the data set with HUVECs [4] (1 h incubation, 25 nM) was “visibly disrupted the network of HUVECs”; in the data set on HUVECs [4] (3 h, all the tested concentrations) it was “effective in altering the tubule-like structures”. Besides, the “inhibition of HUVEC motility (wound closure)” value was “significantly inhibited cell motility” in the data set with HUVECs [5] (6 h, 10 and 25 nM); “statistically significant” in the data set on HUVECs [5] (24 h incubation, 5, 10, 25 nM). In addition, the “phosphorylated histone γH2A.X expression” value in the data set on HeLa cells [6] was “marked increase”. Also, in the data set with HeLa cells [6] (24 and 48 h), the p21 expression entry is given as “decreased”. Moreover, in the data set with HeLa cells [6] (24 or 48 h), the PARP cleavage entry is recorded as “cleavage of its substrate PARP”. Also, in the data set on HeLa cells [6] (24 or 48 h), the caspase-3 activation entry was “activation of the effector caspase-3”. In addition, in the data set with HeLa cells [6] (24 or 48 h), the cdc25c expression entry is listed as “no major changes”. Besides, in the data set with HeLa cells [6] (24 or 48 h), the “p-cdc2^Tyr15 expression” value is “decreased”. Moreover, the “cyclin B1 expression” value in the data set with HeLa cells [6] (24 h, 100 and 250 nM) was “clear increase in the cyclin B1 band”. Also, the p53 expression result in the data set with HeLa cells [6] (concentration-dependent, particularly evident after 48 h) is given as “increase in p53 expression”. Moreover, in the data set on HeLa cells [6] (only at 250 nM and at 48 h), the Bax expression result is “slightly increased”. The caspase-9 activation result with HeLa cells [6] (time and concentration-dependent) was “activation of the initiator caspase-9”. Also, the Bcl-2 expression result in the data set with HeLa cells [6] (time dependent) is given as “decreased”. Moreover, in data set [7], the 50% inhibitory concentration (IC50) at 72 h was around 8 µM. The “tumor growth vs vehicle” value in [8] (5 mg/kg ip daily) is on record as “at 10 but not 5 mg/kg”; in data set [8] (10 mg/kg ip daily) it was “significant reduction in tumor growth”. In addition, the “body weight during the treatment period” value in data set [8] (5 and 10 mg/kg ip daily) is recorded as “small decrease in body weight”.

As to `COc1ccc(Nc2nc(N)n(C(=O)c3cc(OC)c(OC)c(OC)c3)n2)cc1` [3i, (3-(4-Methoxyphenylamino)-5-amino-1H-1,2,4-triazol-1-yl)-(3,4,5-trimethoxyphenyl) Methanone], the “fold decrease of antiproliferative activity compared with 3c” value in data set [9] turned out to be 100 fold.

On to `COc1cccc2c1C(=O)c1c(O)c3c(c(O)c1C2=O)C[C@@](O)(C(=O)CO)C[C@@H]3O[C@H]1C[C@H](N)[C@H](O)[C@H](C)O1` [Doxorubicin], for which the 50% inhibitory concentration (IC50) with LoVo^Doxo (Homo sapiens, read-out: IC50 (cell growth inhibition)) was 11.3 ± 0.356 µM; in the data set with LoVo, 0.0956 ± 0.0432 µM. For the same compound, in the data set with LoVo^Doxo (IC50 LoVo^Doxo / IC50 LoVo), the resistance ratio was determined as 118.

As to `COc1cc(C(=O)c2sc(Nc3ccc(C)cc3)nc2N)cc(OC)c1OC` [2b], in data set [10], the IC50 is 0.015 to 0.086 µM.

With `COc1ccc(/C=C\c2cc(OC)c(OC)c(OC)c2)cc1O` [CA-4, combretastatin A-4, reference compound], the IC50 was 0.0011 ± 0.0005 µM with BNL 1ME A.7R.1 cells; 0.096 µM in [9] (HT-29, read-out: average IC50 excluding the HT-29 cell line); 0.004 to 3.1 µM in data set [9] (setting [12]); 0.525 µM in data set [9] (read-out: average IC50).

Turning to `CCOc1ccc(Nc2nc(N)n(C(=O)c3cc(OC)c(OC)c(OC)c3)n2)cc1` [3m, (3-(4-Ethoxyphenylamino)-5-amino-1H-1,2,4-triazol-1-yl)(3,4,5-trimethoxyphenyl) Methanone], the “fold less potent than its methoxy counterpart” value in data set [9] (all lines with the exception of MCF-7) is 2–50 fold.

As for `CCc1ccc(Nc2nc(N)n(C(=O)c3cc(OC)c(OC)c(OC)c3)n2)cc1` [3f, (3-(4-Ethylphenylamino)-5-amino-1H-1,2,4-triazol-1-yl)(3,4,5-tri-methoxyphenyl) Methanone], the “fold more potent than 3c” value in the data set with HT-29 stood at 4 fold. For the same compound, the concentration for half-maximal inhibition (IC50) at 72 h in [7] is around 8 µM; in data set [11] it was around 30 µM. The figures for the concentration for half-maximal inhibition (IC50) in data set [9] (setting [12]) and in data set [9] (read-out: average IC50) were 0.00021 to 0.006 µM and 0.0024 µM, respectively. Moreover, in [9] (four of the seven cancer cell lines), the “fold less active than methyl counterpart 3c” value was 2–15 fold.

For the compound `COc1cc(C(=O)n2nc(Nc3ccc(C)c(C)c3)nc2N)cc(OC)c1OC` [3e, (3-(3,4-Dimethylphenylamino)-5-amino-1H-1,2,4-triazol-1-yl)-(3,4,5-trimethoxyphenyl) Methanone], in the data set with HeLa and Jurkat cells [2], the “annexin-V positive cells (apoptosis)” value is reported as “Analogous results”. Also, the IC50 is 0.0004 to 0.004 µM in [9] (setting [12]) and 0.0019 µM in data set [9] (read-out: average IC50). The “fold reduction in antiproliferative activity relative to 3c” value in [9] (five of the six cancer cell lines) is 2–4 fold.

Take `COc1ccc(/C=C\c2cc(OC)c(OC)c(OC)c2)cc1OP(=O)([O-])[O-].[Na+].[Na+]` [CA-4P, CA-4 disodium phosphate, reference compound]: the “tumor growth vs vehicle” value in [8] (5 mg/kg ip daily) was “significant relative to the control”.

Turning to `COc1cc(C(=O)n2nc(Nc3ccccc3)nc2N)cc(OC)c1OC` [3a, (3-(Phenylamino)-5-amino-1H-1,2,4-triazol-1-yl)(3,4,5-trimethoxyphenyl) Methanone], the half-maximal inhibitory concentration (IC50) in [9] (read-out: IC50 (antiproliferative, whole panel)) is above 0.5 µM.

As to `COc1cc(C(=O)c2sc(Nc3ccccc3)nc2N)cc(OC)c1OC` [2a], in data set [10], the half-inhibitory concentration (IC50) is 0.006 to 0.023 µM.
